Results from PubChem BioAssay.
Activity calls are given as the source filed them.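 The calls were made as follows, unless noted: active = Her2 level under about 52% in both replicate screens, with viability over 70% of control (limit read from the data); inconclusive = Her2 under the limit in one screen only, or viability under 70%; inactive = Her2 level above the set limit.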

Key:
[1] = Her2 expression decrease, cell viability multiplex – SKBR3 breast tumor cells, AlphaScreen, ATP viability, primary screen (AID 461); conditions: SKBR3 Her2 protein level, 18-24 h, measured here: SKBR3 viability, ATP luminescence, at 10 µM;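 as to Her2 level: lower value means less Her2 protein in the cells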;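 as to viability: percent of carrier control wells set as 100% viability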
[2] = target: Receptor tyrosine-protein kinase erbB-2 (Homo sapiens) (UniProt P04626); assay: as above; conditions: 18-24 h, at 10 µM, stronger effect = lower value
Sequence of Receptor tyrosine-protein kinase erbB-2 (Homo sapiens) (P04626 whole entry, looked up): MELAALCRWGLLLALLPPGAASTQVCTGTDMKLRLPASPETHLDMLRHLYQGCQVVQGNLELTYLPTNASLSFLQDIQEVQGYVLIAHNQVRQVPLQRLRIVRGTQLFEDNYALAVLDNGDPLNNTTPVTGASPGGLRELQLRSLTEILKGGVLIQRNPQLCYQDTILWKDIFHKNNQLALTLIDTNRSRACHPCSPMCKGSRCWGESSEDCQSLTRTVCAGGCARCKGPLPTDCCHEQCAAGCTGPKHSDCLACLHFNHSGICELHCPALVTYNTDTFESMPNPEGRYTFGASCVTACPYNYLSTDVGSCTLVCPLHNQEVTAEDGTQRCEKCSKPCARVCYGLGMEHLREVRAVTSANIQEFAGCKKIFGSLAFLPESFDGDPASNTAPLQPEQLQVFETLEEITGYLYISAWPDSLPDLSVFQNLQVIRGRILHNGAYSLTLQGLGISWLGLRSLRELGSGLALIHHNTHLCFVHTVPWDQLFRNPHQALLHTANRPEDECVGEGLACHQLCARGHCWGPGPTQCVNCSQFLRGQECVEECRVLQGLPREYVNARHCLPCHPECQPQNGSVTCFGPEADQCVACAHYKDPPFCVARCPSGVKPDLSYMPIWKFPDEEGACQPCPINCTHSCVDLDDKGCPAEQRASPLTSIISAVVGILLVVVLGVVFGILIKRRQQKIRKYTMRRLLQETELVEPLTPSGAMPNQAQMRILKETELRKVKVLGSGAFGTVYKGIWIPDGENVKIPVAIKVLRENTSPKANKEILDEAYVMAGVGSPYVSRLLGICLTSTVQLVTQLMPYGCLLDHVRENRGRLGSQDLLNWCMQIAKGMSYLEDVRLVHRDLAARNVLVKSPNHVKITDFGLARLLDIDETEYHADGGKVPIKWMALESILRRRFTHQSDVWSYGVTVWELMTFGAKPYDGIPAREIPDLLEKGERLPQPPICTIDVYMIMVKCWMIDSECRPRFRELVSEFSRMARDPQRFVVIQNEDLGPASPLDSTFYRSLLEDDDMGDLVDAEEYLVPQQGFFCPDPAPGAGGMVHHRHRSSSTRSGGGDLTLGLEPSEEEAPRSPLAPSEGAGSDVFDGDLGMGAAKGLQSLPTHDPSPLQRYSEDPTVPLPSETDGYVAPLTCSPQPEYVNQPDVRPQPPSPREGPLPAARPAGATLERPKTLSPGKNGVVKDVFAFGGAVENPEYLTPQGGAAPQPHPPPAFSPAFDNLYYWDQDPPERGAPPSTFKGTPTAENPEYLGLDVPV

[3] = reduced viability of SK-BR-3 breast cancer cells – cell-based, 24 h, human, pilot screen (AID 572;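 active = viability at or below 10% of carrier control in both of two separate runs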;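 also: compound exposure lasted between 18 and 24 h rather than exactly 24 h; 100% = carrier-treated control wells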); conditions: SK-BR-3 viability, CellTiter-Glo luminescence, at 10 µM, stronger effect = lower value
[4] = HUVEC growth inhibition – cell-based, human, primary screen (AID 575;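 active = viability at or below 30% in both replicate assays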;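 also: 100% = median of untreated cell wells with 0.1% DMSO on each plate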); conditions: HUVEC proliferation, CellTiter-Glo luminescence, 72 h; at 10 µM; stronger effect = lower value
Method in brief: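 Material: primary human umbilical vein endothelial cells / Schedule: 72 h exposure, 37 °C, 5% CO2, 30 min RT equilibration / Signal: ATP-based CellTiter-Glo luminescent read / Read-out basis: percent of median DMSO-control luminescence / Control set: 32 DMSO-only cell-control wells (high), 32 MePR drug-control wells (low) per plate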

[5] = H69AR cell proliferation blockers – human, duplicate replicates, primary screen (AID 580;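 active = viability at or under a set limit in both replicates, limit being median viability minus 3 SD, cut at about 48% in these data, passing the limit was not always enough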;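 also: 100% = mean luminescence of untreated wells and 0% = no signal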); conditions: H69AR lung tumor cells viability, ATP luminescence, 72 h; at 10 µM; stronger effect = lower value
[6] = MRP1 drug-resistance reversers in H69AR cells – cell-based, doxorubicin co-treatment, pilot screen (AID 601;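 active = viability loss from added drug above about 55%, and viability with drug at most 40%, in both replicates, limit read from the data, passing the limit was not always enough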); conditions: CellTiter-Glo, 72 h, at 10 µM; for differential viability (reversal): stronger effect = higher value
[7] = yeast transport mutant growth inhibition pilot in 384-well plates, post-Golgi transport modulator project (AID 636; in the data active = inhibition above about 31%); conditions: absorbance 615 nm, about 18 h, stronger effect = higher value
[8] = growth suppression of yeast trafficking mutant, preliminary HTS, modulators of trafficking downstream of Golgi apparatus project, 1536-format plate, OD 615 nm (AID 637; in the data active = inhibition above about 30%); conditions: yeast transport mutant growth, absorbance 615 nm, 18 h; stronger effect = higher value
[9] = H69AR cells + 2 uM doxorubicin, measured here: viability with 2 uM doxorubicin, stronger effect = lower value
[10] = H69AR cells, compound alone cytotoxicity

Compound	viability [1] [%]	Her2 level [2]	viability [3]	viability [4]	viability [5]	differential viability (reversal) ([6]; H69AR cells + 2 uM doxorubicin)	viability [6, 9] [%]	viability [6, 10] [%]	inhibition [7]	inhibition [8]
Oc1cc(NCc2cccnc2)ccc1-c1nc2ccccc2o1	86.5	94% (inactive)	86.5% (inactive)	97.2% (inactive)	82.7% (inactive)	-7.37% (inactive)	90.1	82.7	1.17% (inactive)	10.8% (inactive)
Oc1cnc2ccccc2c1CN1CCOCC1	98.5	92% (inactive)	98.5% (inactive)	113% (inactive)	101% (inactive)	-2.39% (inactive)	104	101	-3.16% (inactive)	-0.16% (inactive)
Fc1cc(F)c(F)c(SCCc2ccncc2)c1F	97	81.5% (inactive)	97% (inactive)	93.8% (inactive)	85.3% (inactive)	5% (inactive)	80.3	85.3	0.67% (inactive)	1.45% (inactive)
N#CC1=C(N)OC(c2ccccc2)=C(C#N)C1c1ccc2c(c1)OCO2 (stereo not given)	95	108% (inactive)	95% (inactive)	85.5% (inactive)	93.8% (inactive)	13.3% (inactive)	80.6	93.8	-0.13% (inactive)	100% (active)
CCOc1ccc(N(C(C)=O)C2C=CS(=O)(=O)C2)cc1 (stereo not given)	91.5	90.5% (inactive)	91.5% (inactive)	95.7% (inactive)	94.9% (inactive)	2.48% (inactive)	92.4	94.9	-1.87% (inactive)	0.33% (inactive)
Cc1ccc2cc(C#N)c(N3CCCC3)nc2c1C	77	70.5% (inactive)	77% (inactive)	91.4% (inactive)	74.8% (inactive)	-3.67% (inactive)	78.5	74.8	-5.27% (inactive)	-2.33% (inactive)
c1cnn(-c2cc(N3CCOCC3)ncn2)c1	70	117% (inactive)	70% (inactive)	90.2% (inactive)	93% (inactive)	7.52% (inactive)	85.5	93	4.47% (inactive)	21.6% (inactive)
CC(Oc1ccccc1)C(=O)NC1CCN(Cc2ccccc2)CC1 (stereo not given)	93	83% (inactive)	93% (inactive)	90.7% (inactive)	93.5% (inactive)	7.39% (inactive)	86.1	93.5	-5.6% (inactive)	3.65% (inactive)
COc1cc(S(=O)(=O)n2nnc3ccccc32)c(OC)cc1Cl	96	81.5% (inactive)	96% (inactive)	77% (inactive)	84.9% (inactive)	-3.02% (inactive)	87.9	84.9	-2.8% (inactive)	41.8% (active)
CCc1ccc2nc(NC(=O)CSCc3c(C)noc3C)sc2c1	88.5	110% (inactive)	88.5% (inactive)	52.5% (inactive)	87.2% (inactive)	-10.5% (inactive)	97.6	87.2	-0.67% (inactive)	-7.54% (inactive)
Cc1cc(=O)[nH]c(=S)n1-c1ccccc1	99.5	74.5% (inactive)	99.5% (inactive)	101% (inactive)	100% (inactive)	17.7% (inactive)	82.6	100	-7.03% (inactive)	3.33% (inactive)
O=S(=O)(c1ccccc1)N(Cc1nc(-c2ccccc2)no1)C1CCCCC1	88	77% (inactive)	88% (inactive)	96.1% (inactive)	75.5% (inactive)	-4.17% (inactive)	79.6	75.5	-6.27% (inactive)	-3.33% (inactive)
Cc1cccn2c(=O)c3cc(C(=O)N4CCCc5ccccc54)n(C)c3nc12	86.5	80% (inactive)	86.5% (inactive)	97.2% (inactive)	90.2% (inactive)	1.01% (inactive)	89.2	90.2	-1.89% (inactive)	-5.08% (inactive)
O=C(CSc1nc2ccccc2s1)N1CCOCC1	119	106% (inactive)	119% (inactive)	83.6% (inactive)	90.4% (inactive)	-6.72% (inactive)	97.1	90.4	-2.27% (inactive)	-9.03% (inactive)
O=c1cc(CN2CCN(c3ccc(F)cc3)CC2)nc2sccn12	85	118% (inactive)	85% (inactive)	87.9% (inactive)	87.2% (inactive)	-4.83% (inactive)	92.1	87.2	5.45% (inactive)	-14.2% (inactive)
O=C(O)c1cc2c([nH]c1=O)CCCC2	93.5	81.5% (inactive)	93.5% (inactive)	95% (inactive)	88.8% (inactive)	0.75% (inactive)	88	88.8	-2.24% (inactive)	-1.82% (inactive)

Compound	viability [1] [%]	Her2 level [2]	viability [3]	viability [4]	viability [5]	differential viability (reversal) ([6]; H69AR cells + 2 uM doxorubicin)	viability [6, 9] [%]	viability [6, 10] [%]	inhibition [7]	inhibition [8]
CCOc1ccccc1-n1c(SCC(=O)NCc2ccco2)nnc1-c1ccncc1	87	90% (inactive)	87% (inactive)	90.4% (inactive)	75.6% (inactive)	39.9% (inactive)	35.7	75.6	-7.47% (inactive)	-0.48% (inactive)
CCn1c(SCC(N)=O)nc2c1c(=O)n(C)c(=O)n2C	107	95% (inactive)	107% (inactive)	90% (inactive)	95.9% (inactive)	4.83% (inactive)	91.1	95.9	-2.63% (inactive)	-1.27% (inactive)
CCOC(=O)CNC(=O)c1c(C)nn(-c2ccccc2)c1Cl	98.5	86.5% (inactive)	98.5% (inactive)	96.2% (inactive)	90% (inactive)	-0.915% (inactive)	90.9	90	-2.63% (inactive)	-7.27% (inactive)
COc1ccc(N2CCN(CCCNC(=O)CC3Oc4ccc(C)cc4NC3=O)CC2)cc1 (stereo not given)	87.5	99% (inactive)	87.5% (inactive)	88.9% (inactive)	89.6% (inactive)	0.915% (inactive)	88.7	89.6	-2.27% (inactive)	-2.62% (inactive)
COc1ccccc1N1CCN(C(=O)c2oc3cc(C)c(C)cc3c2C)CC1	117	104% (inactive)	117% (inactive)	82.4% (inactive)	92.7% (inactive)	-2.22% (inactive)	94.9	92.7	-1.18% (inactive)	-2.62% (inactive)
CCN1C(=O)CC(C(=O)Nc2ccc(F)cc2)SC1=Nc1ccc2c(c1)OCO2 (stereo not given)	136	97% (inactive)	136% (inactive)	79.7% (inactive)	86.4% (inactive)	6.02% (inactive)	80.4	86.4	-2.53% (inactive)	-1.61% (inactive)
CCc1nnc2c3cnn(-c4ccccc4)c3ncn12	93.5	95% (inactive)	93.5% (inactive)	102% (inactive)	110% (inactive)	15.1% (inactive)	94.6	110	-3.92% (inactive)	2.38% (inactive)
O=S(=O)(NCc1cccnc1)c1cccc2nsnc12	98	83.5% (inactive)	98% (inactive)	89.6% (inactive)	92.3% (inactive)	6.5% (inactive)	85.8	92.3	-7.07% (inactive)	6.56% (inactive)
COc1ccc(C(=O)OCC(=O)NCc2ccco2)cc1OC	110	89.5% (inactive)	110% (inactive)	102% (inactive)	78.4% (inactive)	-3.74% (inactive)	82.1	78.4	-1.95% (inactive)	-6.23% (inactive)
CC1CCN(C(=O)CCNS(=O)(=O)c2ccccc2)CC1	110	118% (inactive)	110% (inactive)	96.7% (inactive)	92.8% (inactive)	0.83% (inactive)	92	92.8	-3.9% (inactive)	-2.06% (inactive)
COc1ccc(NC(=O)CSC2=C(C#N)C(c3ccco3)C3=C(CCCC3=O)N2)c(OC)c1 (stereo not given)	108	93% (inactive)	108% (inactive)	86.6% (inactive)	73% (inactive)	4.23% (inactive)	68.8	73	-2.11% (inactive)	0.65% (inactive)
O=C1CCN(C(=O)c2ccccc2)C2CCCCC12 (stereo not given)	98	124% (inactive)	98% (inactive)	105% (inactive)	90.3% (inactive)	-0.825% (inactive)	91.1	90.3	-4.55% (inactive)	-11% (inactive)
CC(C)(C)n1nnnc1CN1CCC(NC(=O)NC2CCCCC2)CC1	95	72% (inactive)	95% (inactive)	97% (inactive)	106% (inactive)	15.1% (inactive)	91.3	106	-5.53% (inactive)	-2.5% (inactive)
CC(=O)Nc1ccccc1-c1nc2ccc(C(=O)N3CCN(c4ccccc4)CC3)cc2[nH]c1=O	99.5	88% (inactive)	99.5% (inactive)	86.2% (inactive)	93.4% (inactive)	-1.66% (inactive)	95	93.4	-1.33% (inactive)	1.15% (inactive)
COc1ccc(S(=O)(=O)NCC(c2cccnc2)N2CCN(c3ccc(F)cc3)CC2)cc1C (stereo not given)	91.5	80% (inactive)	91.5% (inactive)	99.1% (inactive)	87.4% (inactive)	-0.665% (inactive)	88.1	87.4	-1.04% (inactive)	-0.98% (inactive)
